# The list is not random: actives were taken first. Their share in the collection is about 4.4%.
# HTR2A ag – mouse Htr2a agonists via beta-arrestin recruitment, primary screen, cell-based, luminescence; 5-hydroxytryptamine receptor 2A (Mus musculus), P35363; CHO-K1 mHTR2A beta-arrestin complementation; percent of 30 µM serotonin response; activation, % at 7.6 µM; 360,000 tested, 0.66% active; AID 624169, 2012;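 active = activation above a run cutoff, the mean activation of all tested compounds plus 3 SD, cut at about 14% in these data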;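 also: 0% = plate median of compound wells and 100% = 30 µM serotonin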
# bovine MsrA act – bovine MsrA enzyme activators, primary screen, biochemical, absorbance, HTS; purified bovine MsrA, absorbance read-out; Methionine sulfoxide reductase A (Bos taurus); activation, % at 10.6 µM; 360,000 tested, 0.3% active; AID 602163, 2012; in the data active = activation above about 7.5%;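 also: 0% = vehicle and 100% = reference activator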
# AHR activator – AHR activators, primary screen, cell-based, luminescence, luciferase reporter, human; AHR-responsive luciferase reporter cells; activation, % at 5 µM; 320,000 tested, 2.5% active; AID 2796, 2010; in the data active = activation above about 47%;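 also: 0% = vehicle wells and 100% = reference agonist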
# Tb MetRS inh – T. brucei MetRS inhibitors, primary screen, biochemical, luminescence | methionyl-tRNA synthetase (Trypanosoma brucei brucei) | 360,000 tested, 0.4% active | purified T. brucei MetRS, ATP depletion, Kinase-Glo luminescence | inhibition, % at 11.9 µM;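 active = inhibition above a per-plate cutoff of the control wells' mean inhibition plus 3 SD, cut at about 5.5% in these data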;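 also: 0% = DMSO wells median and 100% = median of wells with control inhibitor compound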
#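 System: purified T. brucei MetRS enzyme / Detection: Kinase-Glo luciferase luminescence reporting remaining unconsumed ATP / Medium: HEPES buffer with MgCl2, KCl, DTT, spermine, BSA, pyrophosphatase / Replication: singlicate, one well per compound / Evaluation: percent inhibition relative to median high and low control wells / Schedule: 2 h aminoacylation at 25 °C after 15 min preincubation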
# MsrA inh – bovine MsrA enzyme inhibitors, primary screen, biochemical, absorbance, HTS; Methionine sulfoxide reductase A (Bos taurus); purified bovine MsrA, absorbance read-out; inhibition, % at 15.5 µM; 360,000 tested, 0.75% active; AID 651718, 2012; in the data active = inhibition above about 4.5%;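 also: 0% = vehicle wells with enzyme and 100% = reference inhibitor wells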
# AI-2 QS modul – Vibrio harveyi AI-2 quorum sensing modulators, primary screen, JMH597 strain, luminescence/OD600 ratio; Vibrio harveyi JMH597 AI-2 luminescence/OD600 ratio, 9 h; hits give low values; strain lacks LuxN and CqsS sensors; 0 = neutral-control median; activity change, % at 7.5 µM; 300,000 tested, 0.4% active; AID 2094, 2009; in the data active = activity change below about -75%, passing the limit was not always enough;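 also: luminescence divided by OD600 gain over 9 h not by final OD600 alone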
# TbMetRS confirm – T. brucei MetRS inhibitors, confirmation, biochemical, luminescence. shares compounds with Tb MetRS inh. inhibition, % at 11.9 µM. AID 624412, 2012. 1,400 tested, 93% active. T. brucei MetRS enzyme, luminescence (ATP depletion); in the data active = inhibition above about 7%
# Jurkat cytotox – Jurkat T cell cytotoxicity, cytotoxicity control for T. brucei MetRS inhibitor project, luminescence, high throughput; shares compounds with Tb MetRS inh; Jurkat cells viability, ATP luminescence; inhibition, % at 8.3 µM; 1,400 tested, 12% active; AID 624413, 2012; in the data active = inhibition above about 15%;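 also: 0% = vehicle and 100% = reference inhibitor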
# TbMetRS FP orth – T. brucei MetRS inhibitors, orthogonal assay for T. brucei MetRS inhibitor project, biochemical, fluorescence polarization; shares compounds with Tb MetRS inh; inhibition, % at 11.9 µM; 1,400 tested, 44% active; purified T. brucei MetRS; in the data active = inhibition above about 17%;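 also: 0% = vehicle wells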
# Numbers without * were called inactive; nt = no result given; ! = a repeat was not active.
SMILES,HTR2A ag,bovine MsrA act,AHR activator,Tb MetRS inh,MsrA inh,AI-2 QS modul,TbMetRS confirm,Jurkat cytotox,TbMetRS FP orth
Brc1ccc(-c2nnc3sc(CNCc4ccc5c(c4)OCO5)cn23)cc1,-2,-8,65*,33*,0,17,48*,2,25*
O=C(Nc1ccc(Cl)c(Cl)c1)c1ccc2c(c1)OCO2,-6,-2,34,0,0,19,nt,nt,nt
O=C(Nc1ncn[nH]1)c1ccc(S(=O)(=O)N2CCOCC2)cc1,3,-4,5,-1,1,3,nt,nt,nt
Cc1ccc(C(=O)N/C(=C\c2cn(C)c3ccccc23)C(=O)N2CCOCC2)cc1,-2,-4,19,0,2,8,nt,nt,nt
COc1ccc(C(CNC(=O)COc2cc(C)c(Cl)c(C)c2)N2CCCCC2)cc1 (centres undefined),-6,-3,-1,-1,0,9,nt,nt,nt
CCOc1ccc(C(=O)Nc2cc(-c3nc4ccccc4[nH]3)ccc2Cl)cc1[N+](=O)[O-],1,-2,19,7.7*,2,33,14*,5,15
CNC(=S)NNC(=O)c1ccc(=O)n(Cc2ccc(Cl)cc2Cl)c1,1,-4,0,7.8*,0,39,20*,11,7
CCOc1ccc(CNc2ccc3c(c2)ncn3C)cc1,-9,-2,29,0,2,-45,nt,nt,nt
CC(C(=O)Nc1cccc([N+](=O)[O-])c1)n1nnc2ccccc21 (centres undefined),-5,-9,4,20*,0,13,31*,5,10
CCN(CC)CCN1CCn2c3c(c4cc(C)ccc42)CCCC31 (centres undefined),-7,-3,15,0,3,6,nt,nt,nt
C=CC(=O)Nc1cccc(Oc2ncnc3[nH]cc(-c4cnc5ccccc5c4)c23)c1,0,-7,20,8.6*,-1,nt,30*,6,21*
CC(Nc1ccc2ccccc2c1)C(=O)N/N=C/c1ccncc1 (centres undefined),-6,-2,10,0,-1,nt,nt,nt,nt
CCc1ccccc1NC(=O)CNC(=O)c1ccc(-n2cncn2)c([N+](=O)[O-])c1,3,-2,6,18*,0,27,47*,-1,23*
Cc1cc(NC(=O)COC(=O)C2=NN(c3ccccc3)C(=O)CC2)c([N+](=O)[O-])cc1C,6,-7,6,0,0,nt,nt,nt,nt
COc1ccccc1C1N(c2ccc(Cl)cc2)C(=O)C2CCCN21 (centres undefined),-1,-1,10,0,1,5,nt,nt,nt
CCc1ccc(Nc2nc(N3CCOCC3)nc(N3CCOCC3)n2)cc1,1,-4,6,-1,0,2,nt,nt,nt
CCOC(=O)CSc1ccc(-c2nc3ccccc3[nH]2)cn1,-6,-12,14,9.2*,3,8,19*,9,11
NC(=O)c1ncn([C@@H]2O[C@H](C(=O)Nc3ccc(Oc4ccccc4)nc3)[C@@H](O)[C@H]2O)n1,nt,nt,nt,nt,1,nt,nt,nt,nt
O=S(=O)(Nn1c(O)c(C=C2N=c3ccccc3=N2)sc1=S)c1ccccc1,-2,-4,22,55*,2,21,65*,-5,39*
O=C(Cc1ccc(Cl)cc1)Nc1cc(S(=O)(=O)N2CCOCC2)ccc1N1CCCC1,-8,-4,1,39*,0,30,52*,-1,28*
C=CCOc1c(Br)cc(C2C3=C(CCCC3=O)N(C)C3=C2C(=O)CCC3)cc1OCC,-5,-4,8,9.5*,0,4,16*,-7,10
Cc1ccc2[nH]c(=O)c(CN(CC3CCCO3)C(=S)Nc3ccccc3)cc2c1 (centres undefined),5,-7,24,6.1*,0,29,48*,6,27*
O=C(NCc1nc2ccccc2[nH]1)C1=C[C@@H](c2ccc(Br)cc2)C[C@@H](OCCCCO)O1,1,-3,4,85*,-1,17,104*,1,106*
CSCC[C@H](NC(=O)COc1ccc(Cl)cc1Cl)c1nc2ccccc2[nH]1,2,-2,3,12*,-1,-3,24*,5,11
Cc1ccccc1NC(=O)C(C)N1C(=O)c2ccccc2C1=O (centres undefined),2,0,1,-1,-2,-14,nt,nt,nt
SMILES,HTR2A ag,bovine MsrA act,AHR activator,Tb MetRS inh,MsrA inh,AI-2 QS modul,TbMetRS confirm,Jurkat cytotox,TbMetRS FP orth
Cc1cccc(NS(=O)(=O)c2ccc3nc(-c4ccccc4)[nH]c3c2)c1C,3,-8,21,27*,1,5,40*,3,30*
O=C(NCc1cccc(Cl)c1)c1cccc2c(-c3cccnc3)coc12,-3,0,nt,0,0,nt,nt,nt,nt
O=C(O)c1ccc2c(c1)S(=O)(=O)c1cc(Cl)ccc1C2=O,-2,-1,2,0,1,nt,nt,nt,nt
CCOC(=O)N1CCC(Nc2c(Nc3ccc(F)cc3)c(=O)c2=O)CC1,-6,6,25,36*,0,13,77*,12,40*
OC(c1ccc(Cl)c(Cl)c1)c1ncc(-c2ccc(Cl)cc2)[nH]1 (centres undefined),2,-2,nt,51*,0,nt,86*,-2,66*
OC(c1ccc(Cl)c(F)c1)c1ncc(-c2ccc(Cl)cc2)[nH]1 (centres undefined),1,0,nt,5.8*,-1,nt,41*,8,17
Cc1ccc(S(=O)(=O)N2CCCCC2)cc1C(=O)N1C(C)CCCC1C (centres undefined),1,-5,1,0,0,nt,nt,nt,nt
COc1ccc(-c2nc3ccccc3c(=O)n2O)cc1,-9,-7,7,-1,0,17,nt,nt,nt
Cc1cc(C)cc(C(O)c2ncc(-c3ccc(C(F)(F)F)cc3)[nH]2)c1 (centres undefined),-4,-1,nt,0,1,nt,nt,nt,nt

# Assay outcomes as filed in PubChem BioAssay.
